Results from PMC10334013 (International Journal of Tryptophan Research : IJTR, 2023).

Experiments:
human AHR = molecular target: T1, human AHR (Homo sapiens, UniProt P35869); assay: Human AHR-dependent luciferase reporter assay; assay type: cell-based; details: HepG2 40/6 luciferase reporter, 4 hours, normalized to 10 nM TCDD and VEH
T1 sequence (P35869 11-848): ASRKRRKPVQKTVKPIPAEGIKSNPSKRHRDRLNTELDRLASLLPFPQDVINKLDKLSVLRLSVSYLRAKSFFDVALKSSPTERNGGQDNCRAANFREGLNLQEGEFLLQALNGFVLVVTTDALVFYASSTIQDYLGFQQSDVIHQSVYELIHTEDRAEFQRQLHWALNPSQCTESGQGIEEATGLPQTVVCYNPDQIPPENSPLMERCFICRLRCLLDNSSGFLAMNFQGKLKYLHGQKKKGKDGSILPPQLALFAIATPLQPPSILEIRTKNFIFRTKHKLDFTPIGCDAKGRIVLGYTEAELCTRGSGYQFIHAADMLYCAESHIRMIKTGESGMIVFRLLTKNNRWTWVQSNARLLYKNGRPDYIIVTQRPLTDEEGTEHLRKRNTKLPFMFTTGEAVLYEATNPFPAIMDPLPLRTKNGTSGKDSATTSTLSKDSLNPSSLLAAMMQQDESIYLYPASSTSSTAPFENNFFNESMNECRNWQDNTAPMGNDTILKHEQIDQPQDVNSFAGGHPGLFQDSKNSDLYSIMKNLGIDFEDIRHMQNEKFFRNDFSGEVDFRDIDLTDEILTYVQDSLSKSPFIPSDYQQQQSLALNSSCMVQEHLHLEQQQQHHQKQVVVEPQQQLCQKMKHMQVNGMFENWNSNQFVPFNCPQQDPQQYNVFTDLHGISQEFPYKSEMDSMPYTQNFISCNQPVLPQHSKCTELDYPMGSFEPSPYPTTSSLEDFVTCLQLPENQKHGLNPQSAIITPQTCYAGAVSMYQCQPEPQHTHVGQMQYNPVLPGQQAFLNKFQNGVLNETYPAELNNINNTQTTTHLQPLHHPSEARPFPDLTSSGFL

mouse AHR = assay: Mouse AHR-dependent luciferase reporter assay; assay type: cell-based; details: Hepa 1.1 cells, 4 hours, mean concentrations measured in mouse sera
Procedure, shortened: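 Hepa 1.1 cells were grown in αMEM with 8% FBS and 1% penicillin-streptomycin, then seeded 24 h before treatment. […] Lysate luciferase was read by luminometer and compared with vehicle; one-way ANOVA.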

AHR target gene, CYP1A1 = assay: CYP1A1 induction in Caco2 cells; assay type: cell-based, human; details: 4 hours, mean serum concentrations
IL1B = assay type: cell-based, human; details: FLS co-treated with 0.5 ng/mL IL1β, 24 hours; TCDD 10 nM
Procedure, shortened: (§1)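 Primary human fibroblast-like synoviocytes from healthy donors, kept and treated in Synoviocyte Growth Medium. […] RNA was isolated and transcripts quantified by real-time qPCR relative to ACTB, normalised to TCDD (10 nM) and vehicle. Mean ± SEM; one-way ANOVA.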

EREG = assay type: cell-based, human; details: FLS co-treated with 0.5 ng/mL IL1β, 24 hours; TCDD 10 nM
Procedure, shortened: as §1

EC25 (human AHR)	SMILES	other results
25.9 µM	O=C(O)C(O)Cc1c[nH]c2ccccc12 (centres unmarked) [Indole-3-lactic acid, indole-3-lactic acid]	–
19.2 µM	O=C(O)CCc1c[nH]c2ccccc12 [Indole-3-propionic acid, indole-3-propionic acid]	–
0.0408 µM	O=C(O)c1cc(=O)c2ccccc2[nH]1 [Kynurenic acid, kynurenic acid]	–
1.76 µM	Nc1ccccc1C(=O)CC(N)C(=O)O (centres unmarked) [Kynurenine, kynurenine]	induction of luciferase activity relative to the vehicle treatment (mouse AHR): ~ 6 fold; AHR activity (CYP1A1 transcripts by qPCR) versus vehicle (AHR target gene, CYP1A1): significantly different from the vehicle treatment
–	Clc1cc2c(cc1Cl)Oc1cc(Cl)c(Cl)cc1O2 [TCDD, 2,3,7,8-tetrachlorodibenzo-p-dioxin]	induction in IL1B expression (IL1B): 192 fold; induction in EREG expression (EREG): 27 fold
